# DENV2 CPE = inhibitors of DENV2 cytopathic effect; DENV2-infected cells, cytopathic effect rescue, plate reader; CPE inhibition, % at 9.99 µM; actives 1.7% (n = 350,000); AID 651640; in the data active = CPE inhibition above about 20%, passing the limit was not always enough; inconclusive = no clear call, values can overlap the other calls; tested in BHK-21 cells;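 also: 0% = median of neutral control wells and 100% = median of positive control wells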
# E-selectin induc = induces E-selectin expression in human endothelial cells; P16581; HUVEC E-selectin immunofluorescence imaging; normalized: neutral wells 0, TNF-alpha wells 100; activation, % at 7.58 µM; actives 0.37% (n = 260,000);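 active = mean E-selectin-positive cell signal at least 10% of the positive control, reached in at least 60% of replicates, without over 20% cell loss; inconclusive = no rule given, readout overlaps actives, possibly toxicity-flagged; inactive = the rest, including those meeting only one limit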
# Target sequence (P16581 whole entry, looked up): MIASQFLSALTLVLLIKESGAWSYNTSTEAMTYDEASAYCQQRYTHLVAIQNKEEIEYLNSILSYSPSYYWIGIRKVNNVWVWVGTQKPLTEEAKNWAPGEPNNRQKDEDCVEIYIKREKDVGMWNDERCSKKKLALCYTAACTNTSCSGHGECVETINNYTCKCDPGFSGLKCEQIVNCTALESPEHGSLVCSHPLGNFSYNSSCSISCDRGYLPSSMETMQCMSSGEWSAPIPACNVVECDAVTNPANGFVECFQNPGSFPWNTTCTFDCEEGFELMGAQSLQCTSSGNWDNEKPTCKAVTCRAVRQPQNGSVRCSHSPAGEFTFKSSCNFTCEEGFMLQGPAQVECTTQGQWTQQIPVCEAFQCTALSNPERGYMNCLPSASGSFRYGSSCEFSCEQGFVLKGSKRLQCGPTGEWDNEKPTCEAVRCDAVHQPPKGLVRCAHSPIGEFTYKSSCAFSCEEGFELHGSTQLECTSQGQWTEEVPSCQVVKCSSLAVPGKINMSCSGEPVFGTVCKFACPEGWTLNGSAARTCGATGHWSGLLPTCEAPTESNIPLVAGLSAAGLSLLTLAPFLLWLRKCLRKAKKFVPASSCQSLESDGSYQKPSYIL
#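 System: HUVEC / Compound: single concentration / Signal: immunofluorescence imaging / Read-out: percent E-selectin-positive cells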
# SIRT5 block = blocks human SIRT5 desuccinylation of peptide; actives 1.1% (n = 330,000); AID 652115; Purified SirT5, succinyl-peptide AMC, trypsin-coupled fluorescence; inhibition, % at 15 µM; Q9NXA8; in the data active = inhibition above about 15%; inconclusive = no clear call, values can overlap the other calls
# * hit, by the source's call; u = inconclusive; x = no result given; ! = not active in a repeat. Sampled rows, rich in hits. Any-hit rate of the full collection: about 2.8%.
SMILES,DENV2 CPE,E-selectin induc,SIRT5 block
CCC(=O)Nc1ccc2c(c1)OC[C@@H](C)N(C(C)=O)C[C@H](C)[C@@H](OC)CN(C)C2=O,-6.2,-0.2,-3.6
Nc1ccc(Nc2ccccc2)c(S(=O)(=O)O)c1,0.8,0.5,55.2*
COC(=O)N1CCCCC1c1cc(C(=O)Nc2ccc3c(c2)OCO3)no1 (stereo unspecified),3.5,0.1,-7.1
C[C@@H]1CN([C@@H](C)CO)C(=O)c2cc(NS(=O)(=O)c3ccc(Cl)cc3)ccc2O[C@@H](C)CCCCO[C@H]1CN(C)Cc1ccc(C(F)(F)F)cc1,19.4,-0.1,9.4
COc1cccc(-c2ccc3c(c2)[C@@H]2[C@@H](CCN2S(=O)(=O)c2ccccc2OC)[C@@H](CO)N3)c1,-13.8,0.4,2.8
C/C=C/c1ccc2c(c1)O[C@H](CN(C)CC1CCCC1)[C@@H](C)CN([C@H](C)CO)S2(=O)=O,-3.5,1.1,15.2*
COc1ccccc1-c1ccc([C@@H]2[C@@H](C#N)N(C(=O)C3CC3)[C@@H]2CO)cc1,-5.3,0.1,-0.8
O=C(c1cccnc1)N1C[C@H]2[C@@H](c3ccccc31)[C@@H](CO)N2C(=O)C1CCCCC1,7.7,0.0,0.7
O=C(NCC1CCCO1)c1ccc(S(=O)(=O)Nc2ccccc2F)cc1 (stereo unspecified),101.2*,1.8,-3.7
C[C@@H]1CCCCO[C@H](CN(C)Cc2ccc(C(F)(F)F)cc2)[C@@H](C)CN([C@@H](C)CO)C(=O)c2cc(NS(=O)(=O)c3ccc(F)cc3)ccc2O1,-3.7,1.5,19.5*
CO[C@H]1CN(C)C(=O)c2ccc(NS(=O)(=O)c3ccccc3C)cc2OC[C@H](C)N(C)C[C@H]1C,3.4,-0.3,-3.8
CCOC1=C2CN(S(=O)(=O)c3ccc(Cl)cc3)[C@H](c3ccccc3)C[C@@H]2N(S(=O)(=O)c2ccc(C)cc2)[C@H](c2ccccc2)C1,0.9,-0.1,-0.7
C[C@@H](NC(=O)C[C@@H]1C=C[C@@H](NC(=O)C2CCC2)[C@H](CO)O1)c1ccccc1,-7.9,0.6,1.9
Brc1ccc(-c2nnc(-c3cccnc3)o2)cc1,81.6*,1.9,-0.6
Cc1cccc(-n2nc3c(c2NC(=O)c2ccco2)CS(=O)C3)c1C (stereo unspecified),14.0,0.8,-1.9
CC(Sc1nnnn1-c1ccc(O)cc1)C(=O)NC1CCCCC1C (stereo unspecified),34.3*,2.5,1.1
O=C(C[C@H]1CC[C@H]2[C@@H](COC[C@H](O)CN2C(=O)c2cnccn2)O1)NCc1ccccc1,-4.3,0.0,-1.3
O=C(Nc1ccccc1)N1C[C@H]2[C@@H](c3ccccc31)[C@@H](CO)N2C(=O)c1ccncc1,14.7,0.9,4.8
Cc1ccc(S(=O)(=O)N(C)C[C@@H]2Oc3ccc(NC(=O)Nc4ccc(F)cc4)cc3CC(=O)N([C@@H](C)CO)C[C@@H]2C)cc1,x,0.4,x
CN(C)C(=O)c1ccc(-c2ccc([C@H]3[C@@H](CO)N4CCCCN(C(=O)C5CCC5)C[C@@H]34)cc2)cc1,-1.4,x,-1.3
COc1ccc(CN2C(=O)CCC2(C)c2nnnn2Cc2ccccc2)cc1OC (stereo unspecified),9.2,0.0,x
COc1cccc(S(=O)(=O)N(C)C[C@@H]2Oc3cc(C4=CCCCC4)ccc3S(=O)(=O)N([C@@H](C)CO)C[C@@H]2C)c1,-2.1,0.2,21.4*
C[C@H](O)C#Cc1ccc2c(c1)O[C@@H](CN(C)C(=O)C1CC1)[C@H](C)CN([C@@H](C)CO)S2(=O)=O,1.2,-0.4,5.2
CCOC(=O)/C=C/c1cc(F)ccc1O,20.7*,-0.3,0.6
CN1C(=O)c2cc(NC(=O)Cc3cccs3)ccc2OC[C@H]2O[C@H](CC(=O)NCC3CC3)CC[C@H]21,2.6,-0.1,-0.2
SMILES,DENV2 CPE,E-selectin induc,SIRT5 block
Cc1cn([C@H]2C=C[C@@H](CO)O2)c(=O)[nH]c1=O,29.0*!,1.9,-2.5
C[C@H]1CN([C@@H](C)CO)S(=O)(=O)c2ccc(-c3ccc(F)cc3)cc2O[C@H]1CN(C)C(=O)C1CC1,x,-0.3,x
O=C(NC1CCCC1)C(c1ccc(F)cc1)N(C(=O)c1csnn1)c1ccccc1 (stereo unspecified),-3.9,35.5*,-3.4
CO[C@@H]1CN(C)C(=O)c2ccc(NC(=O)C3CC3)cc2OC[C@H](C)N(CCC(F)(F)F)C[C@H]1C,-12.0,-0.3,-3.3
CC(OC(=O)C1=COCCO1)C(=O)Nc1ccc(Cl)cn1 (stereo unspecified),69.5*,1.3,3.9
O=C(C[C@H]1C=C[C@H](NC(=O)c2ccncc2)[C@H](CO)O1)Nc1ccc(-c2ccccc2)cc1,3.7,0.9,-2.9
C[C@H](CO)N1C[C@H](C)[C@H](CN(C)C(=O)CC2CC2)Oc2cc(-c3cncnc3)ccc2S1(=O)=O,-7.6,1.2,-3.2
C=CCN1C(=O)N/C(=C/c2ccccc2OCC(=O)Nc2ccc(F)cc2)C1=O,22.2*,2.1,-2.8
C[C@@H]1CN([C@@H](C)CO)C(=O)c2cc(NC(=O)Nc3ccc(F)cc3)ccc2O[C@@H](C)CCCCO[C@@H]1CN(C)CC1CCCCC1,1.8,0.2,9.1
C[C@H]1CN([C@@H](C)CO)C(=O)c2cccc(NS(=O)(=O)c3cn(C)cn3)c2O[C@H]1CN(C)Cc1ccncc1,11.2,-2.1,-2.5
CC(=O)NC[C@H]1[C@H](c2ccc(-c3cccnc3)cc2)[C@@H](CO)N1C(=O)C1CC1,-2.0,0.0,-2.0
COc1ccc(NC(=O)Nc2ccc3c(c2)C(=O)N([C@H](C)CO)C[C@H](C)[C@H](CN(C)S(=O)(=O)c2ccc(F)cc2)O3)cc1,-1.3,6.7,x
Cc1cc(C)cc(N(C(=O)c2csnn2)C(C(=O)NC(C)(C)C)c2ccccn2)c1 (stereo unspecified),x,x,25.9*
COc1cccc(N2CC(C(=O)Nc3nnc(SCCC4OCCO4)s3)CC2=O)c1 (stereo unspecified),93.0*,-0.2,-0.9
O=C(CN1CCOCC1)NCC[C@@H]1CC[C@@H](NC(=O)Nc2ccc(F)cc2)[C@H](CO)O1,11.0,-1.7,15.7*
Cc1ccc(S(=O)(=O)N(C)C[C@H]2Oc3ncc(C#CC4(O)CCCC4)cc3C(=O)N([C@@H](C)CO)C[C@H]2C)cc1,5.1,0.1,5.2
CC(C)C#Cc1ccc2c(c1)O[C@@H](CN(C)C(=O)c1ccncc1)[C@@H](C)CN([C@@H](C)CO)S2(=O)=O,0.0,-0.1,-0.1
C[C@@H]1CN([C@H](C)CO)C(=O)Cc2cc(NS(=O)(=O)c3ccc(Cl)cc3)ccc2O[C@@H]1CN(C)CC1CCCCC1,48.9*,-9.3,x
CN(C)CC(=O)Nc1ccc2c(c1)[C@@H]1C[C@@H](CC(=O)NC3CCCC3)O[C@@H](CO)[C@@H]1O2,-3.2,-0.5,-2.4
CS(=O)(=O)Nc1cccc(NC(=O)c2ccc(-c3ccc(F)c(F)c3)c3ccoc23)c1,1.7,0.1,-2.6
Cc1ccc(S(=O)(=O)N(C)C[C@@H]2Oc3ncc(-c4ccncc4)cc3C(=O)N([C@H](C)CO)C[C@@H]2C)cc1,-3.6,0.1,-1.2
CC(C)NC(=O)Nc1ccc2c(c1)C(=O)N([C@H](C)CO)C[C@@H](C)[C@H](CN(C)Cc1ccc(C(F)(F)F)cc1)OCCCC[C@H](C)O2,1.7,x,4.8
COCCn1c(C)cc(C(=O)CSc2nc3ccccc3c(=O)n2Cc2ccco2)c1C,22.9*,x,-4.5
CO[C@@H]1CN(C)C(=O)c2cc(NC(=O)C3CCOCC3)ccc2OC[C@@H](C)N(S(=O)(=O)c2ccc(Cl)cc2)C[C@H]1C,-4.2,x,1.9
C[C@@H]1CN([C@@H](C)CO)C(=O)Cc2cc(NC(=O)Nc3cccc4ccccc34)ccc2O[C@H]1CN(C)C(=O)Nc1cccc2ccccc12,44.6*,0.7,1.8
C[C@H](CO)N1C[C@H](C)[C@H](CN(C)S(=O)(=O)c2cccc(F)c2)Oc2cc(C#CCN(C)C)ccc2S1(=O)=O,-1.5,0.0,5.0
Cc1nc2ccccc2n1C(c1cccnc1)c1nc2ccccc2[nH]1 (stereo unspecified),38.0*,-0.2,x
CO[C@H]1CN(C)C(=O)c2cc(NC(=O)C3CCC3)ccc2OC[C@@H](C)N(C(=O)NC(C)C)C[C@H]1C,3.9,-0.1,2.2

# Source: PubChem BioAssay (Broad Institute)
